# According to ChEMBL document CHEMBL4834477, “Synthesis and biological evaluation of novel purinyl quinazolinone derivatives as PI3Kδ-specific inhibitors for the treatment of hematologic malignancies” (Bioorg Med Chem, 2021):
# Experiments:
# [1] = target: PI3-kinase p110-alpha/p85-alpha (Homo sapiens, UniProt P42336); assay: Inhibition of recombinant human full length N-terminal His-tagged p110alpha/p85alpha expressed in baculovirus expression system measured after 60 mins in presence of ATP by ATP-competitive binding assay
# Method in brief: (§1)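 SelectScreen ATP-competitive assay using 10-point titration with 1 μM top final compound concentration. Kinase, substrate and ATP mixed in 30 mM HEPES buffer and reacted 60 min. IC50 taken as the mean of three independent experiments.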
# [2] = target: PI3-kinase p110-delta/p85-alpha (Homo sapiens, UniProt O00329); assay: Inhibition of recombinant human full length His-tagged p110delta/p85alpha expressed in baculovirus expression system measured after 60 mins in presence of ATP by ATP-competitive binding assay; method in brief: as §1
# [3] = AUC (last) in Sprague-Dawley rat at 1 mg/kg, po measured for 24 hrs by LC-MS/MS analysis; assay type: ADME, organism-based; set-up: route oral, dose 1 mg/kg, time 24 hrs; conditions: in vivo
# Method in brief: (§2)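 Sprague-Dawley rats dosed orally at 1 or 3 mg/kg, three animals per group. Blood sampled at 0.25, 0.5, 1, 2, 4, 8 and 24 h post-dose. Plasma separated by centrifugation, extracted and quantified by LC-MS/MS. PK parameters (Cmax, AUClast, Tmax, t1/2) derived by non-compartmental software.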
# [4] = Tmax in Sprague-Dawley rat at 1 mg/kg, po measured for 24 hrs by LC-MS/MS analysis; assay type: ADME, organism-based; conditions: in vivo; method in brief: as §2
# MOLT-4 = assay: Antiproliferative activity against human MOLT-4 cells assessed as reduction in cell viability at 20 uM by CellTiter-Glo luminescent cell viability assay relative to idelalisib; assay type: functional
# Method in brief: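 Cells were seeded at 5x10^4 per well and exposed to the compound at a single concentration: 10 μM for SUDHL-5 and 20 μM for MOLT-4. CellTiter-Glo reagent was added 1:1, mixed for 2 min to lyse the cells, and held 10 min at room temperature before reading luminescence. Readings were background-subtracted and normalized to control wells.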
# Sequence of PI3-kinase p110-alpha/p85-alpha (P27986 whole entry): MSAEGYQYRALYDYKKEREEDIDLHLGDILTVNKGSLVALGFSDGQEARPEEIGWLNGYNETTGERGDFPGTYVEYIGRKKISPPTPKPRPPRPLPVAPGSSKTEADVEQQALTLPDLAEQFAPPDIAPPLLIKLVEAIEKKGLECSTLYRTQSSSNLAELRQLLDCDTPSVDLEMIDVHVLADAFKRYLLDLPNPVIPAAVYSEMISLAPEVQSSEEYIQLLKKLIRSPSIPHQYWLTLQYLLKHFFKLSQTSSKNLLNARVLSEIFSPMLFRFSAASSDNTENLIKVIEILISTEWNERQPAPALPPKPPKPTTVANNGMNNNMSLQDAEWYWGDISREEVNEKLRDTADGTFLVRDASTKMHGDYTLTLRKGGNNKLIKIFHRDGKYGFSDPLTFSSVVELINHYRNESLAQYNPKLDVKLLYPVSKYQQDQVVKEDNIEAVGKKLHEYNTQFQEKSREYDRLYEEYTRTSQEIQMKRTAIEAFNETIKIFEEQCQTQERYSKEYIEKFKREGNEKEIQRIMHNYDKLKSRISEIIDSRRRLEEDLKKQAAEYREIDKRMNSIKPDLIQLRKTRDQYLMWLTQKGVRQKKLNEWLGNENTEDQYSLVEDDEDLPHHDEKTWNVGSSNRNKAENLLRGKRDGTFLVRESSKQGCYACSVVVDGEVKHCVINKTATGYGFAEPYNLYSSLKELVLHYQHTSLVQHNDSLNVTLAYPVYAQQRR
# Sequence of PI3-kinase p110-alpha/p85-alpha (P42336 whole entry): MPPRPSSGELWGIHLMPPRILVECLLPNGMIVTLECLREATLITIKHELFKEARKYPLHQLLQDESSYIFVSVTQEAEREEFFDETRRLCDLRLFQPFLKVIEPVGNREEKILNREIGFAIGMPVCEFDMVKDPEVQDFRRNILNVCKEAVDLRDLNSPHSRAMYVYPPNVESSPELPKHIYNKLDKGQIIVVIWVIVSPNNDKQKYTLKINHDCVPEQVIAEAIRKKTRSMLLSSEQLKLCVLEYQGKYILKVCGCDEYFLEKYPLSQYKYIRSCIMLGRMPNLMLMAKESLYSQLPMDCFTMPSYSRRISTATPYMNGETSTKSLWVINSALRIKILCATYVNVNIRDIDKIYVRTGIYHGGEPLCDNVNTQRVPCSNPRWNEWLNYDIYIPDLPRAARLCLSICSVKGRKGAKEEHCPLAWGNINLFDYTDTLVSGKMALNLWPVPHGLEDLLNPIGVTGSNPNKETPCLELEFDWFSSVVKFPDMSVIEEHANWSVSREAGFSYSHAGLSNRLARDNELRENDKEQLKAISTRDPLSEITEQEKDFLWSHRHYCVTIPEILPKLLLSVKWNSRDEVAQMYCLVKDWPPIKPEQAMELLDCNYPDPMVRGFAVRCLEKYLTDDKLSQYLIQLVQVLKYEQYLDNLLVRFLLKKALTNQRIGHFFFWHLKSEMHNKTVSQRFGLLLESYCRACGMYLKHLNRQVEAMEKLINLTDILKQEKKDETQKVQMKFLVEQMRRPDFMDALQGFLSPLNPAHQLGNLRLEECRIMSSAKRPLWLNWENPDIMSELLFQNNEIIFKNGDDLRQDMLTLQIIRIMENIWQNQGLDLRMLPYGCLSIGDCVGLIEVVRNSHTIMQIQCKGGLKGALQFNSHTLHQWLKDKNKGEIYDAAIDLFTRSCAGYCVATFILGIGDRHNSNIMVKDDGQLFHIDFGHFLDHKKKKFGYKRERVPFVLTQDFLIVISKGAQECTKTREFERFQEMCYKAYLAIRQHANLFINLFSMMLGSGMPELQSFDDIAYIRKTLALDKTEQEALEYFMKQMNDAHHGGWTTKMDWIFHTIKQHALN
# Sequence of PI3-kinase p110-delta/p85-alpha (P27986 whole entry): as the sequence (P27986 whole entry) above
# Sequence of PI3-kinase p110-delta/p85-alpha (O00329 whole entry): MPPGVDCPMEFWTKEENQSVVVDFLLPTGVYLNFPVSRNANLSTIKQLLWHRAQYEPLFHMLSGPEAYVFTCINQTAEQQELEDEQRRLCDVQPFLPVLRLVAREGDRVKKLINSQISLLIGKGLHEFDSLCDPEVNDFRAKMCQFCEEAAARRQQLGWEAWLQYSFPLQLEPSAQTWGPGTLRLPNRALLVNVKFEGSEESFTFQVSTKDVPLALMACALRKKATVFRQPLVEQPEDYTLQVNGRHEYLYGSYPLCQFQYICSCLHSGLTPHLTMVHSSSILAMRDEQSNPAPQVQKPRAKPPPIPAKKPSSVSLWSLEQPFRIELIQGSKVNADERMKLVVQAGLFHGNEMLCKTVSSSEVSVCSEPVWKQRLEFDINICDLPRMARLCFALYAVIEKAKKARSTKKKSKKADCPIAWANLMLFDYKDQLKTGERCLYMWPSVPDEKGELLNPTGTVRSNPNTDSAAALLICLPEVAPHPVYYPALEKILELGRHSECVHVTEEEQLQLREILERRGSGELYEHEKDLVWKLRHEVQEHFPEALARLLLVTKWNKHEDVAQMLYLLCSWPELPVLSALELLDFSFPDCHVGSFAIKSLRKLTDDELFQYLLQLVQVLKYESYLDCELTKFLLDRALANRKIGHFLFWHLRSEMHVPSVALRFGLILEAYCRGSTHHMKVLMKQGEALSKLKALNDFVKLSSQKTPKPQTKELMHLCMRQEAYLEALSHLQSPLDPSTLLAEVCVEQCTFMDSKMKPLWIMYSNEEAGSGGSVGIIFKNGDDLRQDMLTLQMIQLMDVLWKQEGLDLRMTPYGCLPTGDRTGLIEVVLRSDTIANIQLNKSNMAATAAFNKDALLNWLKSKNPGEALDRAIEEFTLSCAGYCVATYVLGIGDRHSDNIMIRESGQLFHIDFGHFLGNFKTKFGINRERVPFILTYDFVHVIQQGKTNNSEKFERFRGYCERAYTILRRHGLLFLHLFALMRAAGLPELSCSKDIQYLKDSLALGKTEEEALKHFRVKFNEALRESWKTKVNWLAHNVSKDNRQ
IC50 [1],IC50 [2],AUC(0-t) at 24 h [3],Tmax [4],SMILES,fold change (FC) (MOLT-4)
222 nM,0.39 nM,81 ng·h/mL,30 min,O=c1c2c(F)cccc2nc([C@@H](Nc2ncnc3nc[nH]c23)C2CC2)n1-c1ccccc1,–
–,–,–,–,Cc1cccc2nc([C@@H](Nc3ncnc4nc[nH]c34)C3CC3)n(-c3ccccc3)c(=O)c12,5
